The record followed here is ChEMBL document CHEMBL1139530, “Synthesis and antibacterial properties of novel hydrolyzable cationic amphiphiles. Incorporation of multiple head groups leads to impressive antibacterial activity” (2005).

What is called MBC is the smallest concentration meeting the test's criterion for killing. Lower therefore signals more potent killing.

What all share (type): functional
One assay concerns Enterococcus faecalis. Kind of assay: Minimum bactericidal concentration against Enterococcus faecalis. The gist of the method: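 Spread-plate MBC in LB broth (pH ≈7). E. faecalis came from a blood agar colony and was grown 12 h at 37 °C with shaking to 10⁷-10⁸ cells/mL. Amphiphile was added from a sterile-water stock, with water as the control, then incubated 5 h at 37 °C with shaking. Dilutions were plated on LB agar for 24 h at 37 °C. MBC is the lowest concentration giving no colonies; the value is the mean of three experiments.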

A further assay deals with Escherichia coli. Kind of assay: Minimum bactericidal concentration against Escherichia coli. The gist of the method: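 E. coli from a freeze-dried ampule was streaked on LB agar (37 °C, 24 h), and a single colony was grown in LB for 10 h at 37 °C with shaking to 10⁸-10⁹ cells/mL. Amphiphile from a sterile-water stock, or water as the control, was incubated 5 h at 37 °C with shaking. Dilutions were spread on LB agar for 24 h at 37 °C. MBC is the lowest concentration with no colonies, averaged over three experiments.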

The next assay has as its system Shigella sonnei. Kind of assay: Minimum bactericidal concentration against Shigella sonnei. The procedure, abridged: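 A single S. sonnei colony was grown in LB for 12 h at 37 °C with shaking to 10⁷-10⁸ cells/mL, then exposed in tubes to amphiphile from a sterile-water stock, or water as the control, for 5 h at 37 °C with shaking. Diluted samples were spread on LB agar and incubated 24 h at 37 °C. MBC is the lowest concentration leaving no colonies; the value is the mean of three experiments.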

A further assay relates to Staphylococcus aureus. Kind of assay: Minimum bactericidal concentration against Staphylococcus aureus. The procedure, abridged: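 S. aureus came from a blood agar colony and was grown in LB for 10 h at 37 °C with shaking to 10⁹-10¹⁰ cells/mL. Cells were exposed 5 h at 37 °C with shaking to amphiphile from a sterile-water stock, with water as the control. Dilutions were plated on LB agar for 24 h at 37 °C. MBC is the lowest concentration giving no colonies, averaged over three separate experiments.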

With `CCCCCCCCCCCCCCCC[n+]1ccccc1` [CETYLPYRIDINIUM BROMIDE], the MBC against Enterococcus faecalis was 16.3 µM; in the assay with Escherichia coli, 10.4 µM; in the assay on Shigella sonnei it was 12.4 µM; in the assay on Staphylococcus aureus, 15.6 µM.
In the same order, the values of `CCCCCCCCCCCCCCC(COC(=O)C[n+]1ccccc1)COC(=O)C[n+]1ccccc1` are 10.4 µM, 8.2 µM, 8.9 µM and 13.9 µM.
As for Hexadecyl-trimethyl-ammonium bromide, the MBC came out at 18.5 µM with Enterococcus faecalis, 16.9 µM in the assay on Escherichia coli, 18.3 µM in the assay on Shigella sonnei and 18.9 µM in the assay on Staphylococcus aureus.
In the same order, the values of `CCCCCCCCCCCCCCC(COC(=O)C[N+](C)(C)C)(COC(=O)C[N+](C)(C)C)COC(=O)C[N+](C)(C)C` are 9 µM, 7.3 µM, 9.6 µM and 11.3 µM.
On the same counts, the results for `CCCCCCCCCCCCCCC(COC(=O)C[n+]1ccccc1)(COC(=O)C[n+]1ccccc1)COC(=O)C[n+]1ccccc1` are 4.9 µM, 6.5 µM, 3.5 µM and 5.2 µM.
On the same counts, the results for `CCCCCCCCCCCCCCC(COC(=O)C[N+](C)(C)C)COC(=O)C[N+](C)(C)C` are 12 µM, 9.7 µM, 14.9 µM and 15.1 µM.
As for `CCCCCCCCCCCCCCCCOC(=O)C[N+](C)(C)C`, the MBC was determined as 22.5 µM in the assay on Enterococcus faecalis, 20.6 µM against Escherichia coli, 33.8 µM in the assay on Shigella sonnei and 24.5 µM in the assay with Staphylococcus aureus.
